This is an account of results in ChEMBL document CHEMBL1128641, “N-3-substituted pyrimidinones as potent, orally active, AT1 selective angiotensin II receptor antagonists” (J Med Chem, 1995).

Structures are written as SMILES.

In test [1] the test system is Rattus norvegicus. The test can be described thus: Time duration was determined from onset of the action till no response after (i.v.) administration of 1 mg/kg in anesthetized, ganglion blocked, A II- infused rat. To be noted: route intravenous. The test is classed as functional. In outline:
(§1)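 Male Sprague-Dawley rats (300–400 g) were anesthetized with urethane (1.25 g/kg im) and ganglion-blocked with pentolinium (0.1 mg/kg/min), with carotid BP recorded at 37 °C. After three reproducible A II challenges (100 ng/kg iv, every 10 min), compound was given iv 5 min before the next challenge. Challenges continued until the response returned near basal, with one dose per animal. Vehicle was 1% DMSO/stoichiometric NaOH or 0.5% methocel.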

In test [2] the target is T1, Angiotensin II receptor (Rattus norvegicus) (UniProt P29089+P25095+P35351). The test can be described thus: Effect on pressure response to angiotensin II receptor (AII) after (i.v.) administration of 1 mg/kg in anesthetized, ganglion blocked, A II- infused rat was determined in vivo. Type of test: functional, organism-based. Details: dose 1 mg/kg. To be noted: at 1 mg/kg. The method in brief:
as §1

Test [3] has as its target T2, Angiotensin II receptor (AT-1) type-1 (Rattus norvegicus, UniProt P29089+P25095).
T2 sequence (P29089 whole entry): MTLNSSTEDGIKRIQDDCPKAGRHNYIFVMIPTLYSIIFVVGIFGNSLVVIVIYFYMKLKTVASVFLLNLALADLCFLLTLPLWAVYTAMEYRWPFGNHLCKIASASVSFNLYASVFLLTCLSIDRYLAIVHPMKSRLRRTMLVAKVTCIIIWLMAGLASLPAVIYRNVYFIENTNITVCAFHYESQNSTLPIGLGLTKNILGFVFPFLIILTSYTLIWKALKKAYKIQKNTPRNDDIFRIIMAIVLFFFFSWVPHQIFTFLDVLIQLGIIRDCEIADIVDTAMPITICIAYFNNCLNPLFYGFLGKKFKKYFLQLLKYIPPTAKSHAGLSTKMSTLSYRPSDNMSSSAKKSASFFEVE
T2 sequence (P25095 whole entry): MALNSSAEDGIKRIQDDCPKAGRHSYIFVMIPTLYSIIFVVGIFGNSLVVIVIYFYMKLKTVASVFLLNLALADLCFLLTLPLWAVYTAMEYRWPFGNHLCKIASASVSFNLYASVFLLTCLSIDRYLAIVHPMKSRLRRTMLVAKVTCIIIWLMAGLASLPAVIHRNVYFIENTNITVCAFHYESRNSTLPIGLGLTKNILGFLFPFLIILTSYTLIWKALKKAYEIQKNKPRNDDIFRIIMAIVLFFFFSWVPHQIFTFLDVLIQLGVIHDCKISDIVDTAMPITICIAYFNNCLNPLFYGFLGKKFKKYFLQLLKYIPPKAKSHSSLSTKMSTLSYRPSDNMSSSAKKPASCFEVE
The experiment in a line: Displacement of [3H]angiotensin II from Angiotensin II type 1 receptor in rat adrenal cortical membrane. The test is classed as cell membranes. On the technique in general: Displacement assays read how much labelled ligand stays bound in the presence of the test substance.

Test [4] deals with Rattus norvegicus. The test can be described thus: Time duration was determined from onset of the action till no response after […] administration of 1 mg/kg in anesthetized, ganglion blocked, A II- infused rat. Type of test: functional.
The target of test [5] is T1, Angiotensin II receptor (Rattus norvegicus). The experiment in a line: Effect on pressure response to angiotensin II receptor (AII) after (i.v.) administration of 1 mg/kg in anesthetized, ganglion blocked, AII-infused rat in vivo. The test is classed as functional, organism-based. Details: dose 1 mg/kg. In outline:
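After three reproducible A II challenges (100 ng/kg iv, every 10 min), compound was given iv 5 min before the next challenge. Challenges continued until the response returned near basal, with one dose per animal. Vehicle was 1% DMSO/stoichiometric NaOH or 0.5% methocel.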

For test [6] the target is unchanged. The test can be described thus: Effect on pressure response to angiotensin II receptor (AII) after […] administration of 1 mg/kg in anesthetized, ganglion blocked, A II- infused rat was determined in vivo. Set-up: dose 1 mg/kg. The test is classed as functional, organism-based. In outline: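 Compound was given intraduodenally, one dose per animal, in 1% DMSO/stoichiometric NaOH or 0.5% methocel. Inhibition was read 30 min after dosing; the 1 mg/kg duration is the time from onset until inhibition was no longer significant.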

Test [7] addresses Type-2 angiotensin II receptor (Bos taurus, UniProt G5E6F7). The experiment in a line: Binding affinity towards Angiotensin II type 2 receptor in bovine cerebellar cortical membranes; Inactive.
The subject of test [8] is Rattus norvegicus. The experiment in a line: Time from onset of the action at a dose of 1 mg/kg until significant inhibition of pressure response is no longer observed in anesthetized, ganglion blocked, A II- infused rat after […] administration. Type of test: functional.
Test [9] has as its system Rattus norvegicus. The experiment in a line: ime duration was determined from onset of the action till no response after […] in anesthetized, ganglion blocked, A II- infused rat. The test is classed as functional.

T1 sequence (P35351 whole entry, looked up, one chain of several, the tested form may be a part): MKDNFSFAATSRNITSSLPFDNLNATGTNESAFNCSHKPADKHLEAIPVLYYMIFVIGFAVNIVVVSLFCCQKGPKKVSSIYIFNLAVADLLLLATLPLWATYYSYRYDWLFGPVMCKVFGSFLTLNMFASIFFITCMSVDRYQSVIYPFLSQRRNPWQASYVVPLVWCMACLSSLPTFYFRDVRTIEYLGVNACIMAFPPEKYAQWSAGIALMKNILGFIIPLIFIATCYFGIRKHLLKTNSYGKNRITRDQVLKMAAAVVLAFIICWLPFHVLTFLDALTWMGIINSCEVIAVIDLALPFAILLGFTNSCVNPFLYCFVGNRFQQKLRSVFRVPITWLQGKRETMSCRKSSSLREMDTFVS

In turn, `CCCCc1nc(Cl)c(CO)n1Cc1ccc(-c2ccccc2C(=O)O)cc1` yielded a Duration in the test on Rattus norvegicus [1] of 25 min. Moreover, the inhibition in test [2] stood at 48%.

In turn, `CCCCc1nc(C)n(Cc2ccccc2)c(=O)c1Cc1ccc(-c2ccccc2-c2nn[nH]n2)cc1` displayed a Ki in test [3] of 0.003 µM. Besides, the Duration with Rattus norvegicus [4] is 60 min; with Rattus norvegicus [1], 45 min. For the same compound, the results for the ED50 in test [5] and in test [6] were 1.07 mg/kg and over 10 mg/kg, respectively.

Take `CCCCc1nc(C)n(Cc2ccccc2C(=O)O)c(=O)c1Cc1ccc(-c2ccccc2-c2nn[nH]n2)cc1`: the Ki in test [7] was over 4 µM; in test [3], 0.018 µM. Moreover, the Duration is over 120 min in the test with Rattus norvegicus [8] and 65 min with Rattus norvegicus [1]. For the same compound, the values for the ED50 in [5] and in test [6] were 0.31 mg/kg and 4.2 mg/kg, respectively.

For the compound `CCCCc1nccc(=O)n1Cc1ccc(-c2ccccc2C(=O)O)cc1`, the inhibitory constant (Ki) is over 4 µM in test [7] and 1.097 µM in test [3]. The compound also had a Duration with Rattus norvegicus [1] of 35 min. This compound also yielded an inhibition in [2] of 42%.

For `CCCCc1ncn(Cc2ccccc2C(=O)O)c(=O)c1Cc1ccc(-c2ccccc2C(=O)O)cc1`, the figures for the Ki in test [7] and in [3] were over 4 µM and 0.379 µM, respectively. The same compound had a Duration with Rattus norvegicus [1] of 25 min. This compound had an inhibition in test [2] of 43%.

Turning to `CCCCc1nc(C)n(Cc2sccc2C(=O)O)c(=O)c1Cc1ccc(-c2ccccc2C(=O)O)cc1`, the results for the Ki in [7] and in [3] were over 4 µM and 0.181 µM, respectively. For the same compound, in the test on Rattus norvegicus [1], the Duration turned out to be 15 min. Also, the inhibition in [2] turned out to be 33%.

On to `CCCCc1nc(C)n(Cc2cccs2)c(=O)c1Cc1ccc(-c2ccccc2-c2nnn[nH]2)cc1`, for which the Ki in test [7] was over 4 µM. The figures for the Duration in the test on Rattus norvegicus [4] and in the test with Rattus norvegicus [1] were 60 min and 55 min, respectively.

`CCCCc1nc(C)n(Cc2ccccc2C(=O)O)c(=O)c1Cc1ccc(-c2ccccc2C(=O)O)cc1`: the Ki is over 4 µM in test [7] and 0.401 µM in test [3]. In the test with Rattus norvegicus [1], this compound registered a Duration of 15 min. Also, in test [2], the inhibition turned out to be 46%.

`CCCCc1nc(C)n(Cc2occc2C(=O)OC)c(=O)c1Cc1ccc(-c2ccccc2-c2nnn[nH]2)cc1`: the Ki in test [7] is over 4 µM.

On to `CCCCc1ncn(Cc2cccs2)c(=O)c1Cc1ccc(-c2ccccc2C(=O)O)cc1`, for which the results for the Ki in test [7] and in [3] were over 4 µM and 0.06 µM, respectively. In the test on Rattus norvegicus [1], this compound registered a Duration of 15 min. Besides, the inhibition in test [2] is 23%.

The compound `CCCCc1nc(C)n(Cc2occc2C(=O)OC)c(=O)c1Cc1ccc(-c2ccccc2-c2nn[nH]n2)cc1` displayed a Ki in test [3] of 0.00058 µM. Moreover, the values for the Duration with Rattus norvegicus [4] and in the test with Rattus norvegicus [1] were over 120 min and 65 min, respectively. The ED50 in test [5] turned out to be 0.3 mg/kg; in [6] it was 1.44 mg/kg.

With `CCCCc1nc(Cl)c(CO)n1Cc1ccc(-c2ccccc2-c2nnn[nH]2)cc1` [LOSARTAN], the Duration in the test on Rattus norvegicus [4] was 120 min; in the test with Rattus norvegicus [1] it was 55 min. The ED50 in [5] is 0.32 mg/kg; in test [6], 3.7 mg/kg.

For `CCCCc1nc(C)nc(O)c1Cc1ccc(-c2ccccc2C(=O)O)cc1`, the Ki in test [7] was over 4 µM; in [3], 0.113 µM. In addition, the Duration in the test on Rattus norvegicus [1] was determined as 35 min. The compound further registered an inhibition in [2] of 53%.

In the case of `CCCCc1nc(C)n(Cc2sccc2C(=O)O)c(=O)c1Cc1ccc(-c2ccccc2-c2nnn[nH]2)cc1`, the Ki in test [7] is over 4 µM.

Turning to `CCCCc1nc(C)[nH]c(=O)c1Cc1ccc(-c2ccccc2-c2nnn[nH]2)cc1`, the inhibition constant Ki in [7] was over 4 µM.

As to `CCCCc1ncnc(O)c1Cc1ccc(-c2ccccc2C(=O)O)cc1`, the Ki in test [7] was over 4 µM; in test [3], 0.148 µM. In the test with Rattus norvegicus [1], this compound returned a Duration of 35 min. The inhibition in [2] was 50%.

For the compound `CCCCc1nc(C)n(Cc2occc2C(=O)O)c(=O)c1Cc1ccc(-c2ccccc2C(=O)O)cc1`, the Ki was over 4 µM in test [7] and 0.264 µM in [3]. Moreover, the 50% effect level in test [5] (ED50) was put at a dose of 0.85 mg/kg. The Duration in the test on Rattus norvegicus [1] came out at 25 min.

Turning to `CCCCc1nc(C)cc(=O)n1Cc1ccc(-c2ccccc2C(=O)O)cc1`, the values for the Ki in test [7] and in test [3] were over 4 µM and 0.263 µM, respectively. This compound showed a Duration in the test on Rattus norvegicus [1] of 15 min. In addition, the inhibition in [2] came to 34%.

On to `CCCCc1nc(C)n(Cc2occc2C(=O)O)c(=O)c1Cc1ccc(-c2ccccc2-c2nn[nH]n2)cc1`, for which the Ki in test [7] is over 4 µM; in test [3], 0.016 µM. Besides, the Duration in the test on Rattus norvegicus [4] is 75 min; in the test on Rattus norvegicus [1] it was 45 min. Besides, the ED50 was 0.43 mg/kg in test [5] and 14.5 mg/kg in [6].

With `CCCCc1ncn(Cc2ccccc2)c(=O)c1Cc1ccc(-c2ccccc2C(=O)O)cc1`, the Ki in test [7] was over 4 µM; in test [3], 0.04 µM. In the test on Rattus norvegicus [1], this compound showed a Duration of 25 min. This compound also showed an inhibition in test [2] of 39%.

In [7], `CCCCc1nc(C)n(Cc2sccc2C(=O)OC)c(=O)c1Cc1ccc(-c2ccccc2-c2nnn[nH]2)cc1` showed a Ki of over 4 µM. Besides, the Duration is given as over 120 min in the test with Rattus norvegicus [4] and 65 min with Rattus norvegicus [1].

As for `CCCCc1nc(C)nc(O)c1Cc1ccc(-c2ccccc2-c2nn[nH]n2)cc1`, the Ki in [3] was determined as 0.003 µM. Further, the Duration in the test with Rattus norvegicus [1] is given as 55 min. This compound came in with an inhibition in test [2] of 87%.

For `CCCCc1nc(C)n(Cc2ccsc2C(=O)OC)c(=O)c1Cc1ccc(-c2ccccc2-c2nn[nH]n2)cc1`, the Ki in test [7] was over 4 µM; in test [3] it was 0.0021 µM. Moreover, the Duration with Rattus norvegicus [4] is recorded as over 120 min; in the test on Rattus norvegicus [1], 65 min. Further, the ED50 stood at 0.54 mg/kg in test [5] and 2.67 mg/kg in [6].

As to `CCCCc1nc(C)n(Cc2sccc2C(=O)O)c(=O)c1Cc1ccc(-c2ccccc2-c2nn[nH]n2)cc1`, the Ki in test [3] came out at 0.014 µM. Further, the Duration was over 120 min in the test with Rattus norvegicus [9] and 55 min in the test on Rattus norvegicus [1]. The ED50 in test [5] was 0.45 mg/kg; in [6], 7.24 mg/kg.

In turn, `CCCCc1ncn(Cc2ccc(C(=O)O)cc2)c(=O)c1Cc1ccc(-c2ccccc2C(=O)O)cc1` returned a Ki in test [7] of over 4 µM. The compound further yielded a Duration with Rattus norvegicus [1] of 25 min. The same compound gave an inhibition in test [2] of 46%.

Take `CCCCc1nc(C)n(Cc2ccccc2)c(=O)c1Cc1ccc(-c2ccccc2-c2nnn[nH]2)cc1`: the Ki in test [7] is over 4 µM.

A word on the inhibition: it is how much of the control response was suppressed. Read a high inhibition as a strong effect. One may read the Ki as the equilibrium dissociation constant of an inhibitor or competing ligand from its target. Low readings indicate higher affinity, high ones lower affinity. What is called ED50 is the dose at which the effect has come halfway, by size or by number of responders. Read a low ED50 as greater potency.
